The record followed here is PubChem BioAssay.

Calls of active or inactive are those of the source. Rule as the data show it, unless noted: active = inhibition above about 30%; inactive = the rest.

The nature of assay [1]: Her2 expression decrease, cell viability multiplex – SKBR3 breast tumor cells, AlphaScreen, ATP viability, primary screen (AID 461;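 active = Her2 level under about 52% in both replicate screens, with viability over 70% of control, limit read from the data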;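 as to Her2 level: lower value means less Her2 protein in the cells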;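 as to viability: percent of carrier control wells set as 100% viability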). The conditions noted are these: SKBR3 Her2 protein level, 18-24 h, measured here: SKBR3 viability, ATP luminescence, at 10 µM. (In general: Alpha assays give light when donor and acceptor beads are brought close together.)
For assay [2], the target named is Receptor tyrosine-protein kinase erbB-2 (Homo sapiens) (UniProt P04626). Described as above. As to conditions: 18-24 h, at 10 µM, stronger effect = lower value.
The nature of assay [3]: reduced viability of SK-BR-3 breast cancer cells – cell-based, 24 h, human, pilot screen (AID 572;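 active = viability at or below 10% of carrier control in both of two separate runs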;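 also: compound exposure lasted between 18 and 24 h rather than exactly 24 h; 100% = carrier-treated control wells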). The conditions noted are these: SK-BR-3 viability, CellTiter-Glo luminescence, at 10 µM, stronger effect = lower value. A general note: Cellular ATP, detected with luciferase, serves as a proxy for viable cell number.
Assay [4] can be described thus: HUVEC growth inhibition – cell-based, human, primary screen (AID 575;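 active = viability at or below 30% in both replicate assays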;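 also: 100% = median of untreated cell wells with 0.1% DMSO on each plate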). As to conditions: HUVEC proliferation, CellTiter-Glo luminescence, 72 h; at 10 µM; stronger effect = lower value. The method, boiled down:
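Assay system: Primary human umbilical vein endothelial cells | Quantity: 1250 cells per well | Medium: Supplemented EBM, 2% fetal bovine serum | Detection: CellTiter-Glo luminescence measuring cellular ATP | Read-out: % viability vs DMSO wells | Plate: Collagen-coated 384-well format | Times: 72 h exposure, 37 °C, 5% CO2, 30 min RT equilibration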

A short description of assay [5]: H69AR cell proliferation blockers – human, duplicate replicates, primary screen (AID 580;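 active = viability at or under a set limit in both replicates, limit being median viability minus 3 SD, cut at about 48% in these data, passing the limit was not always enough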;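 also: 100% = mean luminescence of untreated wells and 0% = no signal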). The conditions noted are these: H69AR lung tumor cells viability, ATP luminescence, 72 h; at 10 µM; stronger effect = lower value.
A short description of assay [6]: MRP1 drug-resistance reversers in H69AR cells – cell-based, doxorubicin co-treatment, pilot screen (AID 601;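 active = viability loss from added drug above about 55%, and viability with drug at most 40%, in both replicates, limit read from the data, passing the limit was not always enough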). As to conditions: CellTiter-Glo, 72 h, at 10 µM; for differential viability (reversal): stronger effect = higher value.
Assay [7] can be described thus: yeast transport mutant growth inhibition pilot in 384-well plates, post-Golgi transport modulator project (AID 636; in the data active = inhibition above about 31%). As to conditions: absorbance 615 nm, about 18 h, stronger effect = higher value.
Assay [8] is described as follows: growth suppression of yeast trafficking mutant, preliminary HTS, modulators of trafficking downstream of Golgi apparatus project, 1536-format plate, OD 615 nm (AID 637). As to conditions: yeast transport mutant growth, absorbance 615 nm, 18 h; stronger effect = higher value.
Where [9] appears, read: H69AR cells + 2 uM doxorubicin, measured here: viability with 2 uM doxorubicin, stronger effect = lower value.
[10] abbreviates: H69AR cells, compound alone cytotoxicity.

Receptor tyrosine-protein kinase erbB-2 (Homo sapiens), sequence (P04626 whole entry, looked up): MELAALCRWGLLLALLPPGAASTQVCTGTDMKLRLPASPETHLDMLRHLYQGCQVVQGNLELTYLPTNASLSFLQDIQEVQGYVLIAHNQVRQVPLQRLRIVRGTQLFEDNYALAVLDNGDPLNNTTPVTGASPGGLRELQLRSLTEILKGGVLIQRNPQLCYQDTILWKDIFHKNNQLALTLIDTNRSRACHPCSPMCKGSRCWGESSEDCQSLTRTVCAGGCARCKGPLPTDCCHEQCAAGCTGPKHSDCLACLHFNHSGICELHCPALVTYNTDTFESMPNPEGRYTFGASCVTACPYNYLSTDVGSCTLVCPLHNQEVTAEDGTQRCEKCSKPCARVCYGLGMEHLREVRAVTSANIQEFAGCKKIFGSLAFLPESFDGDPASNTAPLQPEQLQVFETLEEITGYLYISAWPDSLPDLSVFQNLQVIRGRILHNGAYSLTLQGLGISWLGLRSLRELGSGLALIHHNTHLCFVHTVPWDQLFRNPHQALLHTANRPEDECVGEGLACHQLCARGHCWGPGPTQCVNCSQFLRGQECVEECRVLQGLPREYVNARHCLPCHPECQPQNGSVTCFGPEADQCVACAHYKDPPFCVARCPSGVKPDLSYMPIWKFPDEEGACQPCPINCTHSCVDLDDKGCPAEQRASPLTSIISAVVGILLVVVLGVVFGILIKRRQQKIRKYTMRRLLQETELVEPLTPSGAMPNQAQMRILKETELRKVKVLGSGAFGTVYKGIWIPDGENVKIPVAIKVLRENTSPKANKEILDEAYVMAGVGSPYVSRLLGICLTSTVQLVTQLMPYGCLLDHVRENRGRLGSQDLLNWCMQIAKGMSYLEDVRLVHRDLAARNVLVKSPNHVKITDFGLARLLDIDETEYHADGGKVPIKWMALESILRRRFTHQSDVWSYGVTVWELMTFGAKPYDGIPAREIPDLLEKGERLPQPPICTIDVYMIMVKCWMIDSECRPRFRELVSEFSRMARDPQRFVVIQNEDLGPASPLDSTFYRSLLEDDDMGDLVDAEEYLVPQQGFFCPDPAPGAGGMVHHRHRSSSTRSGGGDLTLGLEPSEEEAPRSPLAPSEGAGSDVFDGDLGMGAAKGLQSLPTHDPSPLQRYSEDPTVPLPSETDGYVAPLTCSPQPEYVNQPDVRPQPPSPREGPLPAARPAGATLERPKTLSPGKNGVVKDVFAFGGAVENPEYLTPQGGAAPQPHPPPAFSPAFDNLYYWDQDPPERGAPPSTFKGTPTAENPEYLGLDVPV

As usually defined, the viability is a read-out of living cells in per cent, often relative to untreated cells. By inhibition is commonly meant the drop in the measured response relative to a control, in per cent. On to `Cc1nnc(SCC(=O)Nc2ccc(Br)cn2)[nH]c1=O`, for which the viability in assay [1] is 118%; in assay [3], 118% (inactive); in assay [4] it was 98.7% (inactive); in assay [5], 98.3% (inactive); in assay [6] (setting [9]) it was 93.6%; in assay [6] (setting [10]), 98.3%. In assay [2], the Her2 level is 85% (inactive). In assay [6] (H69AR cells + 2 uM doxorubicin), the differential viability (reversal) was 4.71% (inactive). In addition, the inhibition in assay [7] was 1.84% (inactive); in assay [8] it was 8.17% (inactive).

Regarding `Cc1ccc(N2CC(C)Cn3c2nc2c3c(=O)n(CC(=O)OCc3ccccc3)c(=O)n2C)cc1C` (stereo not given), the viability was 86.5% in assay [1]; 86.5% (inactive) in assay [3]; 74.8% (inactive) in assay [4]; 93.8% (inactive) in assay [5]; 67.2% in assay [6] (setting [9]); 93.8% in assay [6] (setting [10]). Also, the Her2 level in assay [2] is 99.5% (inactive). Further, in assay [6] (H69AR cells + 2 uM doxorubicin), the differential viability (reversal) is 26.6% (inactive). Also, the inhibition in assay [7] was -4.32% (inactive); in assay [8], 1.97% (inactive).

Regarding `O=C1CC(N2CCN(c3ccc(Cl)c(Cl)c3)CC2)C(=O)N1` (stereo not given), the viability was 67.5% in assay [1]; 67.5% (inactive) in assay [3]; 76.5% (inactive) in assay [4]; 107% (inactive) in assay [5]; 89.1% in assay [6] (setting [9]); 107% in assay [6] (setting [10]). The Her2 level in assay [2] was 103% (inactive). The differential viability (reversal) in assay [6] (H69AR cells + 2 uM doxorubicin) was 18.3% (inactive). The values for the inhibition in assay [7] and in assay [8] were -2.84% (inactive) and 27.7% (inactive), respectively.

As to `Cn1c(=N)n(CC(=O)O)c2ccccc21`, the viability was 108% in assay [1]; 108% (inactive) in assay [3]; 91.5% (inactive) in assay [4]; 96.2% (inactive) in assay [5]; 89.4% in assay [6] (setting [9]); 96.2% in assay [6] (setting [10]). In addition, the Her2 level in assay [2] was 100% (inactive). In addition, the differential viability (reversal) in assay [6] (H69AR cells + 2 uM doxorubicin) was 6.81% (inactive). The inhibition in assay [7] is -5.97% (inactive); in assay [8], -5.4% (inactive).

With `COc1ccc(-n2ncc3c(NCCCN4CCOCC4)ncnc32)cc1`, the viability in assay [1] is 102%; in assay [3], 102% (inactive); in assay [4], 103% (inactive); in assay [5], 109% (inactive); in assay [6] (setting [9]), 104%; in assay [6] (setting [10]) it was 109%. Moreover, in assay [2], the Her2 level was 102% (inactive). In addition, in assay [6] (H69AR cells + 2 uM doxorubicin), the differential viability (reversal) was 4.54% (inactive). Further, the inhibition is -6.13% (inactive) in assay [7] and 7.87% (inactive) in assay [8].

Regarding `Cn1c(=O)c2c(nc(SCCCC#N)n2Cc2ccccc2F)n(C)c1=O`, the viability in assay [1] is 79.5%; in assay [3], 79.5% (inactive); in assay [4] it was 95.8% (inactive); in assay [5], 71.2% (inactive); in assay [6] (setting [9]) it was 75.8%; in assay [6] (setting [10]) it was 71.2%. Besides, the Her2 level in assay [2] was 84.5% (inactive). In addition, the differential viability (reversal) in assay [6] (H69AR cells + 2 uM doxorubicin) was -4.56% (inactive). Further, the inhibition was -3.47% (inactive) in assay [7] and -3.67% (inactive) in assay [8].

For the molecule `O=C(C1CCN(S(=O)(=O)Cc2ccccc2)CC1)N1CCN(c2ncccn2)CC1`, the viability in assay [1] was 83%; in assay [3], 83% (inactive); in assay [4], 115% (inactive); in assay [5], 112% (inactive); in assay [6] (setting [9]), 90%; in assay [6] (setting [10]), 112%. Also, the Her2 level in assay [2] was 108% (inactive). Besides, the differential viability (reversal) in assay [6] (H69AR cells + 2 uM doxorubicin) was 22.3% (inactive). The inhibition in assay [7] is -0.39% (inactive); in assay [8] it was -2.36% (inactive).

Regarding `CC(C)Oc1ccc(-c2nn(-c3ccccc3)cc2/C=c2\sc3ncnn3c2=O)cc1`, the viability was 84% in assay [1]; 84% (inactive) in assay [3]; 71.5% (inactive) in assay [4]; 98.1% (inactive) in assay [5]; 89.9% in assay [6] (setting [9]); 98.1% in assay [6] (setting [10]). In addition, the Her2 level in assay [2] is 106% (inactive). In addition, the differential viability (reversal) in assay [6] (H69AR cells + 2 uM doxorubicin) was 8.19% (inactive). Besides, the inhibition in assay [7] is 5.92% (inactive); in assay [8], -1.82% (inactive).

In the case of `COCCn1nnnc1CN(CCCN1CCOCC1)Cc1cc2c(C)ccc(C)c2[nH]c1=O`, the viability in assay [1] is 85%; in assay [3], 85% (inactive); in assay [4], 98.5% (inactive); in assay [5], 68.7% (inactive); in assay [6] (setting [9]), 74.1%; in assay [6] (setting [10]) it was 68.7%. Also, the Her2 level in assay [2] is 124% (inactive). Also, in assay [6] (H69AR cells + 2 uM doxorubicin), the differential viability (reversal) is -5.44% (inactive). For the same molecule, the inhibition in assay [7] is 4.55% (inactive); in assay [8], -7.33% (inactive).

As to `COc1ccc(NC(=O)CCc2nc(-c3ccccc3F)no2)cc1`, the viability in assay [1] was 115%; in assay [3], 115% (inactive); in assay [4] it was 91.9% (inactive); in assay [5] it was 93.6% (inactive); in assay [6] (setting [9]) it was 89.1%; in assay [6] (setting [10]), 93.6%. In addition, the Her2 level in assay [2] was 99% (inactive). Besides, in assay [6] (H69AR cells + 2 uM doxorubicin), the differential viability (reversal) was 4.53% (inactive). In addition, the values for the inhibition in assay [7] and in assay [8] were -0.26% (inactive) and -0.66% (inactive), respectively.

Regarding `COC(=O)C(C)NC(=O)C12CC3CC(CC(C3)C1)C2` (stereo not given), the viability in assay [1] was 92%; in assay [3], 92% (inactive); in assay [4], 107% (inactive); in assay [5], 99.7% (inactive); in assay [6] (setting [9]), 94.8%; in assay [6] (setting [10]) it was 99.7%. Also, in assay [2], the Her2 level is 123% (inactive). Moreover, the differential viability (reversal) in assay [6] (H69AR cells + 2 uM doxorubicin) was 4.86% (inactive). The inhibition in assay [7] was -1.54% (inactive); in assay [8] it was -5.33% (inactive).

In the case of `CCCCCCn1c(SCCCC)nc2c1c(=O)[nH]c(=O)n2C`, the viability in assay [1] is 93.5%; in assay [3] it was 93.5% (inactive); in assay [4], 72.7% (inactive); in assay [5] it was 88.2% (inactive); in assay [6] (setting [9]), 87.5%; in assay [6] (setting [10]) it was 88.2%. The Her2 level in assay [2] was 99% (inactive). The differential viability (reversal) in assay [6] (H69AR cells + 2 uM doxorubicin) is 0.76% (inactive). Moreover, the inhibition in assay [7] was -5.07% (inactive); in assay [8], -5% (inactive).

As for `O=C(OCCCN1CCCC1)C1(c2ccccc2)CCCC1`, the viability in assay [1] is 82.5%; in assay [3], 82.5% (inactive); in assay [4] it was 121% (inactive); in assay [5], 88.6% (inactive); in assay [6] (setting [9]) it was 82.2%; in assay [6] (setting [10]), 88.6%. Also, in assay [2], the Her2 level is 117% (inactive). Also, the differential viability (reversal) in assay [6] (H69AR cells + 2 uM doxorubicin) is 6.39% (inactive). The values for the inhibition in assay [7] and in assay [8] were -2.84% (inactive) and -13.3% (inactive), respectively.

As for `COc1cc(C(=O)Nc2cccc(-c3nc4cc(C)ccc4o3)c2)cc(OC)c1OC`, the viability was 95% in assay [1]; 95% (inactive) in assay [3]; 66.8% (inactive) in assay [4]; 55.7% (inactive) in assay [5]; 51.3% in assay [6] (setting [9]); 55.7% in assay [6] (setting [10]). Also, in assay [2], the Her2 level was 80% (inactive). Besides, the differential viability (reversal) in assay [6] (H69AR cells + 2 uM doxorubicin) is 4.43% (inactive). The inhibition in assay [7] is -5% (inactive); in assay [8] it was 4.76% (inactive).

As for `C=C(C)Cn1c(N2CCN(CC)CC2)nc2c1c(=O)[nH]c(=O)n2C`, the viability is 99.5% in assay [1]; 99.5% (inactive) in assay [3]; 80% (inactive) in assay [4]; 85.7% (inactive) in assay [5]; 87.5% in assay [6] (setting [9]); 85.7% in assay [6] (setting [10]). The Her2 level in assay [2] was 99.5% (inactive). The differential viability (reversal) in assay [6] (H69AR cells + 2 uM doxorubicin) is -1.74% (inactive). In addition, the inhibition in assay [7] was -1.07% (inactive); in assay [8], 6.39% (inactive).
